Results reported in ChEMBL document CHEMBL4406821, “Novel dual inhibitors targeting CDK4 and VEGFR2 synergistically suppressed cancer progression and angiogenesis” (Eur J Med Chem, 2019).
pIC50: −log10 of the molar value. Activity calls are given as the source filed them. No cut-off for these calls is given here.

Tests used:
HUVEC [1] = test: Antiproliferative activity against HUVEC cells assessed as reduction in cell viability measured after 72 hrs by CCK8 assay; assay type: functional, cell-based; details: Homo sapiens
Procedure, shortened: (§1)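 Cells were seeded at 3×10³ cells/well and exposed to a range of concentrations or vehicle for 72 h. Viability was read by CCK-8 at 450 nm, with DMSO as blank and five replicates per sample. IC50 was calculated from the dose-response.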

MDA-MB-231 [2] = test: Inhibition of colony formation in human MDA-MB-231 cells at 40 nM incubated for 5 days by crystal violet staining based light microscopy; assay type: functional, cell-based
Procedure, shortened: (§2)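 4 × 10^3 cells per well were cultured with graded concentrations for 5 days. Cells were then fixed with 20% methanol, stained with 0.5% crystal violet and photographed by light microscopy.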

MDA-MB-231 [3] = test: Antiproliferative activity against human MDA-MB-231 cells at 40 nM assessed as reduction in cell viability incubated for 48 hrs by EdU staining based laser scanning confocal microscopy; assay type: functional
Procedure, shortened: (§3)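 Cells, 5×10^4, were seeded in 24-well plates and treated for 48 h. They were then labeled using an EdU Apollo 488 imaging kit with Hoechst 33342 nuclear stain and imaged by laser scanning confocal microscopy. Percent EdU-positive cells = EdU-positive/Hoechst-stained × 100%.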

[4] = Toxicity in NOD/SCID BALB/c mouse xenografted with human SiHa cells assessed as body weight at 40 mg/kg, po administered for 21 days; assay type: organism-based; details: in vivo, 504 h
Procedure, shortened: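 Female NOD/SCID Balb/c mice, 6–8 weeks, implanted subcutaneously in right flank with 2×10^6 SiHa cells in 100 µL medium. At 100 mm³ tumors, randomized (5 mice/group) to daily oral gavage. Body weight monitored every 3 days; study ended day 21.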

MDA-MB-231 [5] = test: Induction of apoptosis in human MDA-MB-231 cells assessed as decrease in Bcl2 expression at 40 nM incubated for 48 hrs by Western blot analysis; assay type: functional, cell-based
Procedure, shortened: (§4)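 Cells were treated for 48 h, washed three times with PBS, and lysed in RIPA buffer. Immunoblots used anti-Rb, anti-phospho-Rb, anti-Ki67 and anti-Bcl-2 (each 1:1000), with β-actin as loading control.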

SiHa [6] = test: Induction of apoptosis in human SiHa cells at 40 nM incubated for 48 hrs by annexin V FITC and propidium iodide staining based flow cytometry; assay type: functional, cell-based
Procedure, shortened: (§5)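 Annexin V-FITC/PI double staining with flow-cytometric readout. MDA-MB-231, T-47D, SiHa and HeLa cells were treated with graded concentrations for 48 h. MDA-MB-231 and T-47D were grown in DMEM and SiHa in 1640 medium, each with 10% FBS and 1% penicillin/streptomycin at 37°C under 5% CO2. Early- and late-stage apoptotic fractions were scored.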

SiHa [7] = test: Antiproliferative activity against human SiHa cells assessed as reduction in cell viability measured after 72 hrs by CCK8 assay; assay type: functional, cell-based; procedure, shortened: as §1
HeLa [8] = test: Induction of cell cycle arrest in human HeLa cells assessed as accumulation in G0/G1 phase at 80 nM incubated for 36 hrs by propidium iodide staining based flow cytometry; assay type: functional
Procedure, shortened: (§6)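 Cells were treated with graded concentrations for 36 h, then fixed overnight in 70% ice-cold ethanol at 4°C and resuspended in PBS. Staining used 50 µg/ml PI plus 5 µg/ml RNase at 37°C for 30 min. DNA content was analysed by FACS to give G0/G1, S and G2/M fractions.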

T47D [9] = test: Induction of cell cycle arrest in human T47D cells assessed as accumulation in G0/G1 phase at 40 nM incubated for 36 hrs by propidium iodide staining based flow cytometry; assay type: functional; procedure, shortened: as §6
[10] = biological target: CDK4/Cyclin D3 (Homo sapiens) (UniProt P11802+P30281); test: Inhibition of recombinant full length human CDK4/Cyclin D3 using Rb-fragmen as substrate at 1 uM incubated for 40 mins by [gamma-33P]-ATP based radiometric assay relative to control; assay type: protein-complex assay
Procedure, shortened: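 Kinase panel profiling at 1 μM performed by Eurofins KinaseProfiler; percent inhibition reported as mean of two independent experiments.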

SiHa [11] = test: Antiangiogenic activity against human SiHa cells xenografted in NOD/SCID BALB/c mouse assessed as reduction in CD31 expression at 40 mg/kg, po measured after 21 days by hematoxylin and eosin staining based immunohistochemistry; assay type: functional, organism-based
Procedure, shortened: (§7)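 Female NOD/SCID Balb/c mice, 6–8 weeks old, received 2×10^6 SiHa cells subcutaneously in the right flank. Once tumors reached 100 mm³, mice were randomized, 5 per group, and gavaged once daily for 21 days. Formalin-fixed, paraffin-embedded tumor sections were stained with Ki67 or CD31 antibody (1:100, 4 °C overnight), then biotin secondary and ABC-peroxidase/DAB, with hematoxylin counterstain.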

T47D [12] = test: Induction of apoptosis in human T47D cells assessed as decrease in Bcl2 expression at 40 nM incubated for 48 hrs by Western blot analysis; assay type: functional, cell-based
Procedure, shortened: (§8)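 Cancer cells were exposed to graded concentrations for 48 h, washed three times in PBS and lysed in RIPA buffer. Immunoblots were probed with anti-Rb, anti-phospho-Rb, anti-Ki67 and anti-Bcl-2, each at 1:1000. β-actin served as loading control.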

SiHa [13] = test: Induction of apoptosis in human SiHa cells assessed as decrease in Bcl2 expression at 80 nM incubated for 48 hrs by Western blot analysis; assay type: functional, cell-based; procedure, shortened: as §8
SiHa [14] = test: Antitumor activity against human SiHa cells xenografted in NOD/SCID BALB/c mouse assessed as tumor growth inhibition at 40 mg/kg, po administered for 21 days; assay type: functional, organism-based
MDA-MB-231 [15] = test: Antiproliferative activity against human MDA-MB-231 cells assessed as reduction in cell viability measured after 72 hrs by CCK8 assay; assay type: functional, cell-based; details: MDA-MB-231, 72 h; procedure, shortened: as §1
SiHa [16] = test: Antiproliferative activity against human SiHa cells assessed as reduction in cell viability at 80 nM incubated for 48 hrs by EdU staining based laser scanning confocal microscopy; assay type: functional; procedure, shortened: as §3
T47D [17] = test: Inhibition of colony formation in human T47D cells at 40 nM incubated for 5 days by crystal violet staining based light microscopy; assay type: functional, cell-based
Procedure, shortened: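 MDA-MB-231, T-47D, SiHa and HeLa cells seeded at 4×10^3/well and cultured with varying concentrations of drug or vehicle for 5 days. Fixed in 20% methanol, stained with 0.5% crystal violet, photographed under light microscopy. DMEM (T-47D) with 10% FBS, 37°C, 5% CO2.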

T47D [18] = test: Induction of apoptosis in human T47D cells at 40 nM incubated for 48 hrs by annexin V FITC and propidium iodide staining based flow cytometry; assay type: functional, cell-based; procedure, shortened: as §5
T47D [19] = test: Antiproliferative activity against human T47D cells assessed as reduction in cell viability at 40 nM incubated for 48 hrs by EdU staining based laser scanning confocal microscopy; assay type: functional; procedure, shortened: as §3
HeLa [20] = test: Inhibition of colony formation in human HeLa cells at 80 nM incubated for 5 days by crystal violet staining based light microscopy; assay type: functional, cell-based; procedure, shortened: as §2
SiHa [21] = test: Antitumor activity against human SiHa cells xenografted in NOD/SCID BALB/c mouse assessed as reduction in Ki67 expression at 40 mg/kg, po measured after 21 days by hematoxylin and eosin staining based immunohistochemistry; assay type: functional, organism-based; procedure, shortened: as §7
SiHa [22] = test: Induction of cell cycle arrest in human SiHa cells assessed as accumulation in G0/G1 phase at 80 nM incubated for 36 hrs by propidium iodide staining based flow cytometry; assay type: functional; procedure, shortened: as §6
T47D [23] = test: Antiproliferative activity against human T47D cells assessed as reduction in cell viability measured after 72 hrs by CCK8 assay; assay type: functional, cell-based; procedure, shortened: as §1
MDA-MB-231 [24] = test: Induction of cell cycle arrest in human MDA-MB-231 cells assessed as accumulation in G0/G1 phase at 40 nM incubated for 36 hrs by propidium iodide staining based flow cytometry; assay type: functional; procedure, shortened: as §6
HeLa [25] = test: Antiproliferative activity against human HeLa cells assessed as reduction in cell viability measured after 72 hrs by CCK8 assay; assay type: functional, cell-based; procedure, shortened: as §1
HeLa [26] = test: Induction of apoptosis in human HeLa cells assessed as decrease in Bcl2 expression at 80 nM incubated for 48 hrs by Western blot analysis; assay type: functional, cell-based; procedure, shortened: as §4
MDA-MB-231 [27] = test: Induction of apoptosis in human MDA-MB-231 cells at 40 nM incubated for 48 hrs by annexin V FITC and propidium iodide staining based flow cytometry; assay type: functional, cell-based; procedure, shortened: as §5
HUVEC [28] = test: Antiproliferative activity against HUVEC cells assessed as reduction in cell viability at 40 nM measured upto 72 hrs by CCK8 assay; assay type: functional, cell-based; details: Homo sapiens
Procedure, shortened: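 HUVECs, 3×10³ cells/well, kept in 1640 medium with 10% FBS at 37°C and 5% CO₂. Cells were treated at 20 or 40 nM or vehicle, and viability was read by CCK-8 (absorbance 450 nm) at 0, 12, 24, 36, 48, 60 and 72 h. Five replicates per sample.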

SiHa [29] = test: Inhibition of colony formation in human SiHa cells at 80 nM incubated for 5 days by crystal violet staining based light microscopy; assay type: functional, cell-based; procedure, shortened: as §2
HeLa [30] = test: Induction of apoptosis in human HeLa cells at 40 nM incubated for 48 hrs by annexin V FITC and propidium iodide staining based flow cytometry; assay type: functional, cell-based
Procedure, shortened: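 Cells were treated for 48 h, stained with FITC Annexin V and PI, and analyzed by flow cytometry to count early and late apoptotic cells.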

HeLa [31] = test: Antiproliferative activity against human HeLa cells assessed as reduction in cell viability at 80 nM incubated for 48 hrs by EdU staining based laser scanning confocal microscopy; assay type: functional; procedure, shortened: as §3

## CCN1CCN(Cc2ccc(Nc3ncc(F)c(-c4cc(F)c5nc(C)n(C(C)C)c5c4)n3)nc2)CC1 [ABEMACICLIB]
HUVEC [1]
  pIC50: 6.39
MDA-MB-231 [2]
  inhibition: Active
MDA-MB-231 [3]
  inhibition: Active
[4]
  Activity: Non-Toxic
MDA-MB-231 [5]
  Activity: Active
SiHa [6]
  Activity: Active
SiHa [7]
  pIC50: 6.06
HeLa [8]
  Activity: Active
T47D [9]
  Activity: Active
[10]
  inhibition: 99%
SiHa [11]
  inhibition: Active
T47D [12]
  Activity: Active
SiHa [13]
  Activity: Active
SiHa [14]
  TGI: Active
MDA-MB-231 [15]
  pIC50: 7.21
SiHa [16]
  inhibition: Active
T47D [17]
  inhibition: Active
T47D [18]
  Activity: Active
T47D [19]
  inhibition: Active
HeLa [20]
  inhibition: Active
SiHa [21]
  inhibition: Active
SiHa [22]
  Activity: Active
T47D [23]
  pIC50: 6.84
MDA-MB-231 [24]
  Activity: Active
HeLa [25]
  pIC50: 6.11
HeLa [26]
  Activity: Active
MDA-MB-231 [27]
  Activity: Active
HUVEC [28]
  inhibition: Active
SiHa [29]
  inhibition: Active
HeLa [30]
  Activity: Active
HeLa [31]
  inhibition: Active
